Measured values gathered from unrelated publications.
Lines come from different studies, so protocols differ.
RPS6KA3: Ribosomal protein S6 kinase alpha-3 (RPS6KA3, Homo sapiens, UniProt P51812)
RPS6KA3 N-terminal kinase domain: Ribosomal protein S6 kinase alpha-3, N-terminal kinase domain (RPS6KA3, Homo sapiens, UniProt P51812)
RPS6KA3 C-terminal kinase domain: Ribosomal protein S6 kinase alpha-3, C-terminal kinase domain (RPS6KA3, Homo sapiens, UniProt P51812)

N#CCCc1ccc2c(c1)-c1[nH]c3ccc([N+](=O)[O-])cc3c1CC(=O)N2 — remaining signal (RPS6KA3; cell-free assay; 0.5 µM): 28.6%
O=C(Nc1cnn(-c2csc(C(=O)NC3COC3)c2)c1)Nc1ccccc1Cl — remaining activity (RPS6KA3; enzyme activity; inhibitor; 5 µM): 101%
COc1cc(Cl)c(C(=O)N[C@@H](CN[C@H]2CC[C@@H](N)CC2)Cc2ccc(C#N)cc2)cc1-c1ccc(CN[C@H](C)c2ccc(C)cc2)o1 — remaining activity (RPS6KA3; enzyme activity; inhibitor; 1 µM): 72%
CN(CCCC(F)(F)F)c1nccc(-c2cnn3ncccc23)n1 — remaining binding (RPS6KA3 N-terminal kinase domain; binding; competition with immobilised ligand; 1 µM): 100%
CN(C)C1CCN(CC#Cc2nn(C3CCCC3)c3nc(NCc4ccccc4)ncc23)C1 (centres unmarked) — inhibition (RPS6KA3; enzyme activity; inhibitor; FRET; 10 µM): 15%
Cc1ccc(C(=O)Nc2ccc(CN3CCN(C)CC3)c(C(F)(F)F)c2)cc1C#Cc1cnc2cccnn12 — remaining activity (RPS6KA3; enzyme activity; inhibitor; 23.5 nM): 93%
COc1ccc2c(c1)O[C@H](c1ccc(OC)c(OC)c1)C[C@@H]2NC(=O)C1(c2ccc3c(c2)OC(F)(F)O3)CC1 — remaining binding (RPS6KA3 C-terminal kinase domain; cell-free assay; competition with immobilised ligand; 1 µM): 93%
CCN(CC)CCNC(=O)c1c(C)[nH]c(/C=C2\C(=O)Nc3ccc(F)cc32)c1C — remaining signal (RPS6KA3; cell-free assay; 0.5 µM): 35.5%
Oc1cccc(-c2nc(N3CCOCC3)c3oc4ncccc4c3n2)c1 — remaining activity (RPS6KA3; enzyme activity; inhibitor; 10 µM): 96%
CC(C)(C)c1nc2c(s1)c1nc(N)ncc1c1ccc(NS(=O)(=O)c3c(F)cccc3F)c(F)c12 — remaining activity (RPS6KA3; enzyme activity; inhibitor; radiometric; 1 µM): 90%
FC(F)(F)Oc1cccc(-c2cnc3ccc(-c4ccncc4)nn23)c1 — activity vs control (RPS6KA3; enzyme activity; inhibitor; radiometric; 5 µM): 98%
O=C(NCc1ncc(C(F)(F)F)cc1Cl)c1ccc2c(c1)C1(CCS(=O)(=O)CC1)[C@@H](C1CC1)N2S(=O)(=O)c1ccc(F)cc1 — remaining binding (RPS6KA3 C-terminal kinase domain; cell-free assay; competition with immobilised ligand; 1 µM): 82%
CNC(=O)c1cc(Oc2ccc(NC(=O)Nc3ccc(Cl)c(C(F)(F)F)c3)cc2)ccn1 — inhibition (RPS6KA3; enzyme activity; inhibitor; 10 µM): 46%
N[C@H]1CCN(c2nccc(-c3cnn4ncccc34)n2)C1 — remaining binding (RPS6KA3 C-terminal kinase domain; binding; competition with immobilised ligand; 1 µM): 40%
C[C@H](c1ccc(F)cc1)N(Cc1cccc(C(=O)O)c1)C(=O)c1cnc2ccccc2c1 — remaining binding (RPS6KA3 C-terminal kinase domain; cell-free assay; competition with immobilised ligand; 1 µM): 89%
CNc1cccc2cc(C(=O)Nc3ccc(C(=O)O)cc3)c(=O)[nH]c12 — inhibition (RPS6KA3; enzyme activity; inhibitor; 10 µM): 2.2%
COc1ccc2c(O[C@@H]3C[C@H]4C(=O)N[C@]5(C(=O)O)CC5/C=C\CCCCC[C@H](NC(=O)OC5CCCC5)C(=O)N4C3)cc(-c3csc(NC(=O)C(C)C)n3)nc2c1C (some centres unmarked) — remaining binding (RPS6KA3 N-terminal kinase domain; cell-free assay; competition with immobilised ligand; 1 µM): 100%
Cc1ccc(Nc2nccc(N(C)c3ccc4c(C)n(C)nc4c3)n2)cc1S(N)(=O)=O — inhibition (RPS6KA3; enzyme activity; inhibitor; 10 µM): 56%
COc1cc2ncnc(Nc3ccc(F)c(Cl)c3)c2cc1OCCCN1CCOCC1 — remaining signal (RPS6KA3; cell-free assay; 0.5 µM): 100%
COc1cc(Nc2cnc(C#N)c(O[C@H](C)CN(C)C)n2)ncc1-c1cnn(C)c1 — remaining activity (RPS6KA3; enzyme activity; inhibitor; radiometric; 1 µM): 9%
Nc1ncnc2occ(-c3ccc(NC(=O)Nc4cc(C(F)(F)F)ccc4F)cc3)c12 — remaining signal (RPS6KA3 C-terminal kinase domain; cell-free assay; inhibitor; 20 µM): 100%
CCCOc1ccc(OC)c(F)c1C(=O)c1ccc(C(=O)N[C@@H]2CNC[C@H]2NC(=O)c2ccc3[nH]ncc3c2)cc1 — remaining activity (RPS6KA3; enzyme activity; inhibitor; 10 µM): 12%
CC(C)(C)C(=O)c1sc(NC2CCCCC2)nc1N — remaining activity (RPS6KA3; enzyme activity; inhibitor; 10 µM): 104%
Cc1nc(N2CC[C@@H](O)C2)ncc1-c1cc(C(F)(F)F)cc2[nH]ncc12 — remaining binding (RPS6KA3 C-terminal kinase domain; binding; competition with immobilised ligand; 1 µM): 58%
C[C@@H]1CCN(c2nccc(-c3cnn4ncccc34)n2)C1 — remaining binding (RPS6KA3 N-terminal kinase domain; binding; competition with immobilised ligand; 1 µM): 74%
CCCS(=O)(=O)Nc1ccc(F)c(C(=O)c2c[nH]c3ncc(-c4ccc(Cl)cc4)cc23)c1F — inhibition (RPS6KA3; enzyme activity; inhibitor; 1 µM): < 10%
CCCOc1ccc([C@H]2[C@H](C(=O)O)[C@@H](c3ccc4c(c3)OCO4)CN2CC(=O)Nc2c(CC)cccc2CC)cc1 — remaining binding (RPS6KA3 C-terminal kinase domain; cell-free assay; competition with immobilised ligand; 1 µM): 73%
Cc1cc(NC(=O)c2cccc3cc(-c4cccc5[nH]nc(N)c45)ccc23)ccc1F — activity vs control (RPS6KA3; enzyme activity; inhibitor; 0.1 µM): 131%
COc1cccc2c(NCc3ccccc3)nc(-n3c(N)nc4ccccc43)nc12 — inhibition (RPS6KA3 N-terminal kinase domain; target engagement in cells; inhibitor; chemoproteomics; 20 mM): 34.2%
CC1CCCN1c1nccc(-c2cnn3ncccc23)n1 (centres unmarked) — remaining binding (RPS6KA3 N-terminal kinase domain; binding; competition with immobilised ligand; 1 µM): 100%
Cc1ccc(NC(=O)c2ccc(C)c(C(F)(F)F)c2)cc1C#Cc1nn(C2CCC(O)CC2)c2ncnc(N)c12 (centres unmarked) — remaining signal (RPS6KA3; cell-free assay; 10 µM): 44%
COc1cc2ncnc(Nc3ccc(Oc4ccccc4)c(C)c3C)c2cc1OC — inhibition (RPS6KA3; enzyme activity; inhibitor; 1 µM): -1%
COCCOc1nc(-c2ccc(Cl)nc2)nc2c1CN(C(=O)c1ncn3ccccc13)CC2 — remaining binding (RPS6KA3 N-terminal kinase domain; cell-free assay; competition with immobilised ligand; 0.1 µM): 100%
C[C@@H]1CCN(C(=O)CC#N)C[C@@H]1N(C)c1ncnc2[nH]ccc12 — remaining signal (RPS6KA3; cell-free assay; inhibitor; 0.5 µM): 97%
Cn1cncc1C1=CN(c2ncnc3[nH]cnc23)CCS1 — inhibition (RPS6KA3; enzyme activity; inhibitor; radiometric; 2 µM): 66%
CC(C)(O)[C@H]1CC[C@H](Nc2ccc3ncc(-c4cccc(C(F)(F)F)c4)n3n2)CC1 — remaining activity (RPS6KA3; enzyme activity; inhibitor; 1 µM): 90.6%
Cc1ccc(C(=O)NCc2ccsc2)cc1C#Cc1cn(C(C)C)c2ncnc(N)c12 — activity vs control (RPS6KA3; enzyme activity; inhibitor; 1 µM): 92%
c1cnn2ncc(-c3ccnc(N4CCC45COC5)n3)c2c1 — remaining binding (RPS6KA3 C-terminal kinase domain; binding; competition with immobilised ligand; 1 µM): 100%
CC/C(=N\NC(=O)C(C)Nc1ccccc1)c1ccc(O)c(C)c1O (centres unmarked) — inhibition (RPS6KA3; enzyme activity; inhibitor; 0.1 µM): 45.7%
O=C(O)c1cc(-c2ccc(C3CCNCC3)cc2)c2ccc(-c3ccc(C(F)(F)F)cc3)cc2c1 — remaining binding (RPS6KA3 C-terminal kinase domain; cell-free assay; competition with immobilised ligand; 1 µM): 80%
CN(c1nccc(-c2cnn3ncccc23)n1)C1CC1 — remaining binding (RPS6KA3 C-terminal kinase domain; binding; competition with immobilised ligand; 1 µM): 100%
